The values that follow come from ChEMBL document CHEMBL1138479, “Synthesis and antiplasmodial activity of aminoalkylamino-substituted neocryptolepine derivatives” (J Med Chem, 2009).

One may read the pIC50 as the IC50 on a negative log10 scale, so that one unit is a factor of ten. Usually inhibition stands for the relative decrease from the control value, in per cent.

pIC50: −log10 of the molar value. Active and inactive are the calls of the source. The calls are words filed in the database; no cut-off is given here.

The test system of one data set is MRC5. In words: Cytotoxicity against human MRC5 cells. It counts as cell-based. In outline:
(§1)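 MRC-5 SV2 fibroblasts were kept in MEM with 20 mM L-glutamine and 5% FCS at 37 °C, 5% CO2. Cells were seeded at 10⁴/well onto prediluted compounds and incubated 72 h. Viability was read fluorimetrically after resazurin addition.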

Data set [1] can be described thus: Cytotoxicity against human MRC5 SV2 cells after 72 hrs by resazurin-based fluorometric assay. The format is cell-based. The settings on record: MRC5, 72 h. In outline: as §1
For orientation: The colour change of resazurin is a common sign of viable cells or microbes.

The nature of data set [2]: Selectivity index, ratio of IC50 for human MRC5 SV2 cells to IC50 for chloroquine-sensitive Plasmodium falciparum Ghana. It counts as toxicity, cell-based. To be noted: read-out: Ratio IC50.
In another data set the target is Nucleic Acid. Briefly: Binding affinity to DNA assessed as intercalation after 24 hrs by DNA-methyl green assay. The format is nucleic-acid assay. In outline: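 DNA-methyl green reagent (20 mg in 100 mL 0.05 M Tris HCl pH 7.5 with 7.5 mM MgSO4, stirred 24 h at 37 °C) was added to dried compound. A620 was read at 0 and after 24 h at 25 °C. […] Cryptolepine was the positive control.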

The target in data set [3] is T1, Histidine-rich protein PFHRP-II (Plasmodium falciparum, UniProt P05227).
T1 sequence (P05227 whole entry): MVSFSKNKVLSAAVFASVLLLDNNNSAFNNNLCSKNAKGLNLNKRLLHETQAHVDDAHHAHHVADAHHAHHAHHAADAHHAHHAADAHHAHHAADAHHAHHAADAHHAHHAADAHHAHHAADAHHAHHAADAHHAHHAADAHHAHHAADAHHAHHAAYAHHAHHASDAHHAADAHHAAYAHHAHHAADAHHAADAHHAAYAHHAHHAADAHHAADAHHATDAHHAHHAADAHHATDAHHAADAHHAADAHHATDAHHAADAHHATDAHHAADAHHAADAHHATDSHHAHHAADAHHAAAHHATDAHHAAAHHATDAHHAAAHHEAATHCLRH
In words: Inhibition of beta-hematin formation after 18 hrs by microtiter plate assay. The format is functional.

Another data set has as its system Plasmodium falciparum. In words: Antiplasmodial activity against chloroquine-sensitive Plasmodium falciparum Ghana in human erythrocytes after 72 hrs by Malstat assay. It counts as functional, organism-based. In outline:
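P. falciparum Ghana strain grown in human erythrocytes in RPMI-1640 at 37 °C under 3% O2, 4% CO2, 93% N2. Exposure to compounds lasted 72 h. Multiplication was read by Malstat with absorbance at 655 nm, and % growth inhibition was taken against negative blanks.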

Data set [4] has as its target T2, Histidine-rich protein PFHRP-II (Plasmodium falciparum) (UniProt P05227).
T2 sequence (whole entry): T1 sequence (P05227 whole entry)
In words: (§2) Inhibition of beta-hematin formation at 5 milliequivalent after 18 hrs by microtiter plate assay. It counts as functional.

Data set [5] has as its system Plasmodium berghei. In words: Antiplasmodial activity as reduced parasitaemia against chloroquine-sensitive Plasmodium berghei ANKA infected Swiss mice (Mus musculus) at 50 mg/kg intraperitoneal dose 4-6 hrs post infection on day 4. It counts as functional. In outline: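 Swiss mice were infected ip with 4 × 10⁸ P. berghei ANKA-infected erythrocytes. Treatment was ip at 50 mg/kg daily for five consecutive days. Parasitaemia was scored on Giemsa-stained blood smears on days 4 and 7.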

Data set [6] addresses T1, Histidine-rich protein PFHRP-II. The description is as §2. It counts as functional.
The nature of data set [7]: Toxicity in Swiss mice (Mus musculus) infected with chloroquine-sensitive Plasmodium berghei ANKA assessed as mortality at 50 mg/kg, intraperitoneally administered 4 to 6 hrs after infection for 5 consecutive days measured within 7 days of postinfection. It counts as organism-based. On the set-up: dose 50 mg/kg, route intraperitoneal. To be noted: in vivo, ip, read-out: Activity. In outline:
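Swiss mice were infected intraperitoneally with 4 × 10⁸ erythrocytes carrying chloroquine-sensitive P. berghei ANKA. They were dosed intraperitoneally at 50 mg/kg daily for five consecutive days. Parasitaemia was read on Giemsa-stained blood smears on days 4 and 7.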

Data set [8] relates to Plasmodium berghei. In words: Antiplasmodial activity as reduced parasitaemia against chloroquine-sensitive Plasmodium berghei ANKA infected Swiss mice (Mus musculus) at 20 mg/kg intraperitoneal dose 4-6 hrs post infection on day 4. On the set-up: dose 20 mg/kg. It counts as functional, organism-based. In outline: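 Mice infected ip with P. berghei ANKA-infected erythrocytes (4 × 10⁸) received the compound intraperitoneally. Parasitaemia was counted on Giemsa-stained blood smears on days 4 and 7.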

In the case of `Cn1c2nc3ccccc3c-2cc2cc(Br)ccc21`, the pIC50 was under 4.49 with MRC5, under 4.49 in [1] and under 3.40 on Nucleic Acid. For the same compound, in [2], the selectivity ratio was over 5. In data set [3], this compound returned an IC50 of 1.77 milliequivalent.
As for `CCN(CC)CCCC(C)Nc1ccc2nc3n(C)c4ccccc4cc-3c2c1` (centres undefined), the pIC50 with Plasmodium falciparum was 6.85; in [1] it was 4.80; on Nucleic Acid it was 3.35. Besides, the selectivity ratio in data set [2] worked out at 114. Further, the inhibition in data set [4] is under 20%.
For `CCN(CC)CCCC(C)Nc1c2c3ccccc3nc-2n(C)c2cccc(Cl)c12` (centres undefined), in that order: 6.46, 4.68, under 3.00, 60 and under 20%.
With `CCN(CC)CCCC(C)Nc1c2cc(Cl)ccc2nc2[nH]c3ccccc3c12` (centres undefined), the pIC50 with Plasmodium falciparum is 6.92; in data set [1], under 4.19; on Nucleic Acid, under 3.00. Besides, the selectivity ratio in data set [2] is over 533. Further, the IC50 in data set [3] worked out at 2.3 milliequivalent. Also, the outcome with Plasmodium berghei [5] was inactive.
`Cn1c2nc3ccccc3c-2c(N2CCN(CCO)CC2)c2cc(Cl)ccc21`: the pIC50 with Plasmodium falciparum is 5.64; in [1], 6.09; at Nucleic Acid, 3.42. The selectivity ratio in data set [2] came out at 0.4. Moreover, the IC50 result in [6] was “Not Active”.
The matching figures for `Cn1c2nc3ccccc3c-2c(Cl)c2c(Cl)cccc21`: 4.41, 4.47, under 3.00, 0.9 and “Not Active”.
The matching figures for `Cn1c2nc3ccccc3c-2c(N2CCC(N3CCCCC3)CC2)c2cc(Cl)ccc21`: 5.61, 5.36, 3.74, 2 and “Not Active”.
For `CCN(CC)CCCC(C)Nc1c2c3ccccc3nc-2n(C)c2ccc(Cl)cc12` (centres undefined), the mortality at 7 days in data set [7] was found to be 50%. Also, the pIC50 was 7.37 in the data set on Plasmodium falciparum, 4.54 in [1] and under 3.00 on Nucleic Acid. Also, in [2], the selectivity ratio was 674. In [4], the inhibition is under 20%. For the same compound, in the data set on Plasmodium berghei [5], the Activity was found to be 100%. Further, the result in the data set on Plasmodium berghei [8] was inactive.
Regarding `Clc1ccc2nc3[nH]c4ccccc4c3c(NCCN3CCOCC3)c2c1`, the pIC50 is 4.48 in the data set with Plasmodium falciparum, under 4.19 in data set [1] and under 3.00 at Nucleic Acid. In [2], the selectivity ratio is over 2. For the same compound, the IC50 entry in data set [6] is on record as “Not Active”.
